This passage reports Activity and viability results from ChEMBL document CHEMBL4480463, “Quassinoids from Picrasma quassioides and Their Neuroprotective Effects” (2019).

Test [1] relates to SH-SY5Y. Briefly: Neuroprotective activity against H2O2-induced cytotoxicity in human SH-SY5Y cells at 25 to 100 uM preincubated for 1 hr followed by H2O2-stimulation and measured after 4 hrs by MTT assay. In kind it is functional, cell-based. The gist of the method:
(§1)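 SH-SY5Y cells preincubated with compound (25, 50 or 100 μM) for 1 h, then exposed to 300 μM H2O2 for 4 h. Viability read by MTT assay. Trolox served as positive control.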

Test [2] has as its system SH-SY5Y. Briefly: Inhibition of H2O2-induced apoptosis in human SH-SY5Y cells assessed as necrotic cells at 25 uM preincubated for 1 hr followed by H2O2-stimulation and measured after 4 hrs by Annexin V-FITC/propidium iodide staining-based flow cytometric analysis (reference value: 22.2%). Also on record: scale not given: the % may be the effect or the level left. In kind it is functional. For orientation: Flow cytometry measures light scatter and fluorescence of single cells or particles in a stream.

Test [3] relates to SH-SY5Y. As to the kind of experiment: Neuroprotective activity against H2O2-induced cytotoxicity in human SH-SY5Y cells at 25 uM preincubated for 1 hr followed by H2O2-stimulation and measured after 4 hrs by MTT assay. Type of test: functional, cell-based. The gist of the method: as §1
In general terms: Tetrazolium assays rely on reduction of a dye to a coloured formazan, in cell work by metabolically active cells.

Test [4] relates to SH-SY5Y. Briefly: Inhibition of H2O2-induced apoptosis in human SH-SY5Y cells assessed as viable cells at 25 uM preincubated for 1 hr followed by H2O2-stimulation and measured after 4 hrs by Annexin V-FITC/propidium iodide staining-based flow cytometric analysis (reference value: 50.7%). The conditions noted are these: read-out: Activity. In kind it is functional.
Test [5] has as its system SH-SY5Y. Briefly: Inhibition of H2O2-induced apoptosis in human SH-SY5Y cells assessed as late apoptotic cells at 25 uM preincubated for 1 hr followed by H2O2-stimulation and measured after 4 hrs by Annexin V-FITC/propidium iodide staining-based flow cytometric analysis (reference value: 24.9%). Also noted: scale not given: the % may be the effect or the level left. Type of test: functional.

Test [6] has as its system SH-SY5Y. Briefly: Inhibition of H2O2-induced apoptosis in human SH-SY5Y cells assessed as early apoptotic cells at 25 uM preincubated for 1 hr followed by H2O2-stimulation and measured after 4 hrs by Annexin V-FITC/propidium iodide staining-based flow cytometric analysis (reference value: 2.25%). In kind it is functional. Also noted: scale not given: the % may be the effect or the level left.

Test [7] has as its system SH-SY5Y. As to the kind of experiment: Inhibition of H2O2-induced apoptosis in human SH-SY5Y cells assessed as decrease in caspase-3 activity at 25 uM. In kind it is functional, cell-based. In a few lines:
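SH-SY5Y cells exposed to H2O2 with or without test compound; caspase-3 activity in the cells quantified with a commercial caspase-3 activity assay kit; data given as means ± SDs.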

Calls of active or inactive are those of the source. No cut-off for these calls is given here.

Take `COC1=C[C@@H](C)[C@@H]2C[C@H]3O[C@@H](O[C@@H]4O[C@H](CO)[C@@H](O)[C@H](O)[C@H]4O)C[C@H]4[C@](C)(O)[C@H](OC)[C@@H](O)[C@H]([C@@]2(C)C1=O)[C@@]34C`: the outcome in test [1] was Active.
As for `COC1=C[C@@H](C)[C@@H]2C[C@H]3OC(=O)C[C@H]4C(C)=C(OC)C(=O)[C@H]([C@@]2(C)C1=O)[C@@]34C` [QUASSIN], the figures for the Activity in test [2], in test [5] and in test [6] were 10.7%, 13.7% and 2.45%, respectively. In addition, in test [3], the outcome was Active. Further, in test [4], the viability at 25 µM is 73.1%.
Consider `COC1=C[C@@H](C)[C@@H]2C[C@H]3O[C@@H](O[C@@H]4O[C@H](CO)[C@@H](O)[C@H](O)[C@H]4O)C[C@H]4C(C)=C(OC)C(=O)[C@H]([C@@]2(C)C1=O)[C@@]34C` [PICRASINOSIDE B], for which the result in test [7] and in test [3] was Active. The Activity is 7.43% in test [2], 8.55% in test [5] and 1.86% in test [6]. Further, the viability at 25 µM in test [4] turned out to be 82.2%.
With `COC1=C[C@@H](C)[C@@H]2C[C@H]3OC(=O)C[C@H]4C(CO)=C(OC)C(=O)[C@H]([C@@]2(C)C1=O)[C@@]34C`, the Activity in test [2] was 7.31%; in test [5], 13%; in test [6] it was 2.96%. Besides, the result in test [3] was Active. Also, the viability at 25 µM in test [4] was determined as 76.8%.
`COC1=C[C@@H](C)[C@@H]2C[C@H]3OC(=O)C[C@H]4[C@@H](C)[C@@H]5OCO[C@H]5[C@H]([C@@]2(C)C1=O)[C@@]34C`: in test [1], the outcome was Active.
In the case of `COC1=C[C@@H](C)[C@@H]2C[C@H]3OC(=O)C[C@H]4[C@@H](C)[C@H](OC)[C@@H](OC(=O)c5cc(OC)c6c(c5)OCO6)[C@H]([C@@]2(C)C1=O)[C@@]34C`, the outcome in test [7] and in test [3] was Active. The Activity turned out to be 7.89% in test [2], 10.1% in test [5] and 2.2% in test [6]. In addition, the viability at 25 µM in test [4] turned out to be 79.8%.
Turning to `COC1=C(C)[C@@H]2CC(=O)O[C@@H]3C[C@H]4[C@H](C)C[C@H](O)C(=O)[C@]4(C)[C@@H](C1=O)[C@@]32C`, the result in test [1] was Active.
Still for that read-out and setting: next, `COC1=C[C@@H](C)[C@@H]2C[C@H]3O[C@@H](O[C@@H]4O[C@H](CO)[C@@H](O)[C@H](O)[C@H]4O)C[C@@H]4[C@@]3(C)[C@H]([C@H](O)C(=O)[C@@]4(C)O)[C@@]2(C)C1=O`: “inactive”.
Still for that read-out and setting: the result for `COC1=C[C@@H](C)[C@@H]2C[C@H]3O[C@@H](O[C@@H]4O[C@H](CO)[C@@H](O)[C@H](O)[C@H]4O)C[C@@H]4[C@@]3(C)[C@H]([C@H](O)C(=O)[C@@]4(C)OC(C)=O)[C@@]2(C)C1=O` reads “inactive”.
Still for that read-out and setting: the result for `COC1=C[C@@H](C)[C@@H]2C[C@H]3O[C@@H](O[C@@H]4O[C@H](CO)[C@@H](O)[C@H](O)[C@H]4O)C[C@H]4[C@@H](C)[C@H](OC)[C@@H](O)[C@H]([C@@]2(C)C1=O)[C@@]34C` reads “Active”.
As to `COC1=C[C@@H](C)[C@@H]2C[C@H]3OC(=O)C[C@@]4(O)C(C)=C(OC)C(=O)[C@H]([C@@]2(C)C1=O)[C@@]34C`, the Activity was determined as 11.3% in test [2], 13.4% in test [5] and 3.18% in test [6]. For the same compound, the outcome in test [3] was Active. For the same compound, the viability at 25 µM in test [4] was determined as 72.1%.
As for `COC1=C[C@@H](C)[C@@H]2C[C@H]3OC(=O)C[C@H]4[C@@H](C)[C@H](O)C(=O)[C@H]([C@@]2(C)C1=O)[C@@]34C`, the result in test [1] was inactive.
Still for that read-out and setting: the result for `COC1=C[C@@H](C)[C@@H]2C[C@H]3OC(=O)C[C@@]4(O)[C@@H](C)[C@H](OC)[C@@H](O)[C@H]([C@@]2(C)C1=O)[C@@]34C` reads “Active”; that for `COC1=C[C@@H](C)[C@@H]2C[C@H]3OC(=O)C[C@H]4[C@](C)(O)[C@@H](O)C(=O)[C@H]([C@@]2(C)C1=O)[C@@]34C`, “inactive”.
Same read-out and setting: next, `COC1=C[C@@H](C)[C@@H]2C[C@H]3OC(=O)C[C@H]4[C@](C)(O)[C@H](OC)[C@@H](O)[C@H]([C@@]2(C)C1=O)[C@@]34C`: “Active”.
As for `COC1=C[C@@H](C)[C@@H]2C[C@H]3OC(=O)C=C4[C@@H](C)[C@@H]5OCO[C@H]5[C@@H]([C@]43C)[C@@]2(C)C1=O`, the outcome in test [1] was inactive.
As to `COC1=C[C@@H](C)[C@@H]2C[C@H]3OC(=O)C=C4C(C)=C(OC)C(=O)[C@@H]([C@]43C)[C@@]2(C)C1=O`, in test [1], the result was Active.
`COC1=C[C@@H](C)[C@@H]2C[C@H]3OC(=O)C[C@H]4[C@](C)(O)[C@@H]5OCO[C@H]5[C@H]([C@@]2(C)C1=O)[C@@]34C`: the outcome in test [1] was Active.
Same read-out and setting: the result for `COC1=C[C@@H](C)[C@@H]2C[C@H]3OC(=O)C[C@H]4[C@@H](C)[C@@H](O)C(=O)[C@H]([C@@]2(C)C1=O)[C@@]34C` reads “inactive”.
